SENP7 inh – SENP7 protease inhibitors, primary screen, biochemical, luminescence, uHTS. inhibition, % at 5 µM. recombinant SENP7, Z-RLRGG-aminoluciferin luminescence, 40 min. Sentrin-specific protease 7 (Homo sapiens), Q9BQF6. 330,000 tested, 1.5% active;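 active = inhibition above about 50% at the single test dose, limit read from the data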
SENP8 block-1 – human SENP8 protease inhibitors, primary screen, biochemical, fluorescence, Nedd8 protein substrate, uHTS | Sentrin-specific protease 8 (Homo sapiens), Q96LD8 | recombinant SENP8 | inhibition, % at 20 µM | 360,000 tested, 0.64% active; in the data active = inhibition mostly above about 40%, no sharp cut-off; inactive = mostly below about 27%
Apaf-1 inh – inhibitors of human Apaf-1 apoptosome, primary screen, biochemical, DEVD-Rh110 fluorescence, uHTS; Apoptotic protease-activating factor 1 (Homo sapiens), O14727; reconstituted apoptosome caspase-3 activity; inhibition, % at 20 µM; 330,000 tested, 0.71% active; AID 489030, 2010; active = inhibition of at least 40% at 20 µM
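System: reconstituted apoptosome with Apaf-1, cytochrome c, caspase-9, procaspase-3, dATP; Signal: Rh110 fluorescence intensity; Schedule: 30 min compound preincubation, 50 min activation, room temperature; Reagent: cytochrome c trigger plus (Z-DEVD)2-Rh110 caspase-3 substrate.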
SENP8 block-2 – SENP8 protease inhibitors, primary screen, biochemical, luminescence; Sentrin-specific protease 8 (Homo sapiens), Q96LD8; purified SENP8, Z-RLRGG-aminoluciferin cleavage; inhibition, % at 10 µM; 330,000 tested, 1.2% active; AID 2540, 2010; in the data active = inhibition above about 50%
SENP6 block – SENP6 protease inhibitors, primary screen, biochemical, luminescence, uHTS. Sentrin-specific protease 6 (Homo sapiens), Q9GZR1. Recombinant SENP6 catalytic domain, aminoluciferin luminescence. inhibition, % at 10 µM. 330,000 tested, 1.8% active. AID 2599, 2010;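 active = inhibition above about 50% at the single tested dose, limit read from the data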
UBC13 inh – UBC13 polyubiquitin chain formation inhibitors, primary screen, biochemical, TR-FRET, uHTS. inhibition, % at 20 µM. Ubiquitin-conjugating enzyme E2 N (Homo sapiens), P61088. 330,000 tested, 0.47% active; in the data active = inhibition above about 45%, passing the limit was not always enough
SENP8 confirm – SENP8 protease inhibitors, retest, confirmation, biochemical, luminescence, single concentration; shares compounds with SENP7 inh; Recombinant SENP8, Z-RLRGG-aminoluciferin luminescence, 60 min; inhibition, % at 12.5 µM; 6,200 tested, 40% active;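 active = mean inhibition across replicates above about 50%, limit read from the data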
SENP6 conf – SENP6 protease inhibitors, confirmation, biochemical, luminescence, single concentration; shares compounds with SENP7 inh; recombinant SENP6, Z-RLRGG-aminoluciferin luminescence; inhibition, % at 12.5 µM; 6,200 tested, 58% active
SENP7 conf – SENP7 protease inhibitors, retest, confirmation, biochemical, luminescence, single concentration; shares compounds with SENP7 inh; recombinant SENP7, Z-RLRGG-aminoluciferin luminescence, 40 min; inhibition, % at 12.5 µM; 6,200 tested, 69% active; AID 488917, 2010
Casp3 select – caspase-3 protease inhibitors, confirmation, selectivity assay for SENP inhibitor project, biochemical, single concentration. inhibition, % at 12.5 µM. shares compounds with SENP7 inh. AID 488918, 2010. 6,200 tested, 60% active. purified caspase-3, Z-DEVD-aminoluciferin luminescence, 60 min;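 active = mean inhibition above about 50%, limit read from the data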
SENP luc ctr – counter-screen for SENP inhibitors: luminescence interference; shares compounds with SENP7 inh; Pre-incubated SENP8/Z-RLRGG-aminoluciferin, luciferase luminescence interference; inhibition, % at 12.5 µM; 6,200 tested, 39% active;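 active = mean inhibition above about 50% when retested at one dose, limit read from the data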
Each line names hits and unclear results; the compound was inactive in the other large screens (follow-up assays come after a bar, where shown). A selection: hits, their analogues and other compounds. The true share with any hit is near 3%.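 Rule for the calls, unless noted: active = mean inhibition above about 50% in the one-dose retest (limit read from the data); inactive = the rest.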

Cc1c(NC(=S)N/N=C/c2ccc([N+](=O)[O-])cc2O)c(=O)n(-c2ccccc2)n1C	SENP8 block-1 40
N#C/C(=C\c1cccs1)c1nc2ccccc2[nH]1	none (no result: SENP7 inh, Apaf-1 inh, SENP8 block-2, SENP6 block, UBC13 inh)
Cc1ccc(NC(=O)c2ocnc2C)cc1Cl	SENP7 inh 83.3, SENP8 block-2 60.5, SENP6 block 81.2 | SENP8 confirm 76.4 | SENP6 conf 76.6 | SENP7 conf 94.0 | Casp3 select 83.0 | SENP luc ctr inactive
N#C/C(=C/c1ccc(O)c(O)c1)c1nc2ccccc2[nH]1	SENP7 inh 72, SENP8 block-2 70, SENP6 block 80 | SENP8 confirm 82 | SENP6 conf 81 | SENP7 conf 94 | Casp3 select 78 | SENP luc ctr inactive
Fc1ccccc1-c1cc2ncccc2cn1	none
Cc1cc(C2=NNC(=NC3CC3)SC2)c(C)n1-c1c(C)n(C)n(-c2ccccc2)c1=O	none
CCN1CCN(Cc2ccc(NC(=O)c3ccc(C)c(NC(=O)c4cccc(-c5cn[nH]c(=O)c5)c4)c3)cc2C(F)(F)F)CC1	none
CC(=O)NC12CC3CC(C1)CC(C(=O)N1CCN(S(=O)(=O)c4ccc([N+](=O)[O-])cc4)CC1)(C3)C2	none (no result: SENP7 inh, Apaf-1 inh, SENP8 block-2, SENP6 block, UBC13 inh)
Cc1c(NS(=O)(=O)c2ccc3c(c2)NC(=O)CC(=O)N3)cccc1[N+](=O)[O-]	none
Cc1ccc(C(=O)O/N=C(\N)c2ccccn2)c(Cl)c1	SENP7 inh 99.3, SENP8 block-2 95.8, SENP6 block 95.7 | SENP8 confirm 98.1 | SENP6 conf 99.0 | SENP7 conf 102.3 | Casp3 select 98.1 | SENP luc ctr 97.8
COc1ccc2c(c1OC)C(=O)N(c1cccc(C)c1)C2	SENP7 inh 59, SENP6 block 71 | SENP8 confirm 65 | SENP6 conf 64 | SENP7 conf 90 | Casp3 select 84 | SENP luc ctr 70
CC(C)(C)c1ccc(-c2ccc3c(c2)S(=O)(=O)c2ccccc2C3=O)cc1	none
CCOc1ccccc1N1CCN(C2=C(NS(=O)(=O)c3cccs3)C(=O)c3ccccc3C2=O)CC1	none
CCN(CC)C(=O)COc1ccc(-c2ccccc2)cc1	SENP7 inh 60, SENP6 block 70 | SENP8 confirm 55 | SENP6 conf 55 | SENP7 conf 82 | Casp3 select 73 | SENP luc ctr 66
Cc1occc1C(=O)N/N=C/c1cccs1	SENP7 inh 83.0, SENP8 block-2 62.2, SENP6 block 66.8 | SENP8 confirm 72.4 | SENP6 conf 72.1 | SENP7 conf 91.0 | Casp3 select 91.4 | SENP luc ctr 74.0
COc1ccc(/C=N/NC(=O)c2ccoc2C)cc1O	SENP7 inh 67.2, SENP6 block 75.6 | SENP8 confirm 68.5 | SENP6 conf 67.4 | SENP7 conf 88.9 | Casp3 select 89.9 | SENP luc ctr 72.7
Cc1nn2cc(-c3ccccc3)nc2s1	SENP8 block-2 76, SENP6 block 72 | SENP8 confirm 77 | SENP6 conf 81 | SENP7 conf 97 | Casp3 select 91 | SENP luc ctr 71
CCCCN1C(=N)N([C@@H](C)CN2CCC[C@H]2CN2C(N)=NC[C@H]2CC(C)C)C[C@H]1[C@H](C)CC	none
CCC(=O)NC(c1ccco1)c1cc(Cl)c2cccnc2c1O (centres undefined)	none
O=C(Nc1ccc2c(c1)OCCO2)c1cnc2ccccn2c1=O	SENP6 block 57.5 | SENP8 confirm inactive | SENP6 conf inactive | SENP7 conf inactive | Casp3 select inactive | SENP luc ctr inactive
CCCc1nnc(NC(=O)CN2CCOCC2)s1	none
C/C(=N\NC(=O)c1ccccc1NC(=O)c1ccc(Cl)cc1)c1ccncc1	SENP7 inh 97, SENP8 block-2 89, SENP6 block 97 | SENP8 confirm inactive | SENP6 conf 96 | SENP7 conf 101 | Casp3 select 98 | SENP luc ctr inactive
CCCCn1c(N)c(N(CC(C)C)C(=O)CSC(C)C(=O)Nc2cc(C)on2)c(=O)[nH]c1=O (centres undefined)	none
NC(=O)C1CCN(C(=O)c2ccc(Cl)c(S(=O)(=O)N3CCc4ccccc43)c2)CC1	none (no result: SENP7 inh, Apaf-1 inh, SENP8 block-2, SENP6 block, UBC13 inh)
CCCCN1C2CCCC1CC(NC(=O)c1ccccc1Cl)C2 (centres undefined)	SENP7 inh 83 | SENP8 confirm inactive | SENP6 conf inactive | SENP7 conf inactive | Casp3 select inactive | SENP luc ctr inactive
Cc1ccc(NC(=O)COc2ccc(Br)cc2CO)cc1S(=O)(=O)N1CCOCC1	none
COc1ccc2nc(NC(=O)CSc3ccccc3)sc2c1	none
COc1cccc(C(=O)Nc2nnc(-c3cccs3)s2)c1	SENP7 inh 53, SENP6 block 53 | SENP8 confirm inactive | SENP6 conf inactive | SENP7 conf inactive | Casp3 select inactive | SENP luc ctr inactive
Cc1nccc(-c2cc(-c3ccc(Cl)cc3Cl)no2)n1	SENP7 inh 88, SENP8 block-2 84, SENP6 block 89 | SENP8 confirm 73 | SENP6 conf 77 | SENP7 conf 94 | Casp3 select 84 | SENP luc ctr inactive
Cc1cccc(N2C(=O)CC(N3CCN(Cc4ccc5c(c4)OCO5)CC3)C2=O)c1 (centres undefined)	none
Cc1oc(-c2ccc3c(c2)OCCO3)cc1C(=O)NC(CCC(=O)O)C(=O)O (centres undefined)	none
COc1ccc2[nH]c3c(c2c1)CCN1C(=O)C(CC(=O)NCC24CC5CC(CC(C5)C2)C4)C[C@H](C(=O)N2CCOCC2)[C@@]31CCC1CCCC1 (some centres undefined)	none (no result: SENP8 block-2, SENP6 block, UBC13 inh)
Cc1ccc(C)c(S(=O)(=O)N2CCN(C(=O)[C@H](Cc3ccccc3)NC(=O)c3ccco3)CC2)c1	none
COc1ccc(OCc2nc3ccccc3[nH]2)cc1	SENP8 block-2 72, SENP6 block 72 | SENP8 confirm inactive | SENP6 conf 76 | SENP7 conf 94 | Casp3 select 90 | SENP luc ctr 80
C#CCOCCOCCOCCNc1nc(N2CCN(C(=O)CCCCCCCCCCNC(=O)Cn3cc(C[C@@H](C)O)nn3)CC2)nc(N2CCN(C(=O)CCCCCCCCCCNC(=O)[C@H](CCCCN)n3cc(CCCC(=O)O)nn3)CC2)n1	none
CCOC(=O)Cc1csc(NC(=O)/C=C/c2ccc(OC)cc2)n1	none

Compound activity from PubChem.
